Converted amounts (≈) assume the structure as drawn. The source made the active and inactive calls. The calls are words filed in the database; no cut-off is given here.
What was measured:
[1] = Selectivity index, ratio of IC50 for human Hep2 cells to EC50 for respiratory syncytial virus A2; format: toxicity, cell-based, HEp-2; conditions: for selectivity ratio: Hep2 cells, read-out: Ratio IC50/EC50
In short: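 The selectivity index is IC50/EC50. The IC50 is for Hep-2 cytotoxicity and the EC50 is for RSV A2 CPE inhibition, both in µg/mL from the same CPE assay conditions.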

[2] = tested on: Respiratory syncytial virus; assay: Antiviral activity against respiratory syncytial virus A2 in human Hep2 cells assessed as inhibition of virus-induced cytopathic effect; format: functional, organism-based; conditions: HEp-2
In short: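 Cell-based viral cytopathic effect (CPE) assay with RSV strain A2 in Hep-2 cells. Antiviral activity is expressed in µg/mL as the 50% effective concentration (EC50).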

[3] = Cytotoxicity against human Hep2 cells; format: cell-based, HEp-2; conditions: for IC50: Homo sapiens, HEp-2
In short: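 Cytotoxicity to Hep-2 cells was measured under the same conditions as the viral CPE assay. It is reported in µg/mL as the 50% inhibitory concentration (IC50).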

Molecule `COC(=O)C1=CO[C@@H](O[C@@H]2O[C@H](CO)[C@@H](O)[C@H](O)[C@H]2O)[C@H]2[C@@H]1[C@H](OC(=O)/C=C\c1ccc(O)cc1)C[C@]2(C)OC(C)=O` has a selectivity ratio [1] of 17, an EC50 [2] of 2.46 µg/mL (≈ 4.14 µM) and an IC50 [3] of 42 µg/mL (≈ 70.6 µM).
`COC(=O)C1=CO[C@@H](O[C@@H]2O[C@H](CO)[C@@H](O)[C@H](O)[C@H]2O)[C@H]2[C@@H]1[C@H](OC(=O)/C=C/c1ccc(O)cc1)C[C@]2(C)OC(C)=O` showed a selectivity ratio [1] of 17, an EC50 [2] of 2.46 µg/mL (≈ 4.14 µM) and an IC50 [3] of 42 µg/mL (≈ 70.6 µM).
For `COC(=O)C1=CO[C@@H](O[C@@H]2O[C@H](CO)[C@@H](O)[C@H](O)[C@H]2O)[C@H]2[C@@H]1[C@H](O)C[C@]2(C)OC(C)=O` [BARLERIN], the Activity ([1]; hep-2) was “Not Active”, the Activity [2] was “inactive” and the Activity ([3]; human, hep-2) was “Not Active”.
In the case of `C[C@@H]1O[C@@H](O[C@@H]2[C@@H](O)[C@H](OCCc3ccc(O)c(O)c3)O[C@H](CO)[C@H]2OC(=O)/C=C/c2ccc(O)c(O)c2)[C@H](O)[C@H](O)[C@H]1O` [ACETOSIDE], the selectivity ratio [1] is reported as 85.4 and the IC50 [3] is reported as 76.9 µg/mL (≈ 123 µM).

Reference: ChEMBL document CHEMBL1150966, “New iridoids from the medicinal plant Barleria prionitis with potent activity against respiratory syncytial virus” (J Nat Prod, 1998)
